Measurements reported in ChEMBL document CHEMBL4699485, “Discovery and Development of SPR519 as a Potent, Selective, and Orally Bioavailable Inhibitor of PI3Kα and mTOR Kinases for the Treatment of Solid Tumors” (J Med Chem, 2020).
pEC50, pIC50: −log10 of the molar value. The source made the active and inactive calls. The rule behind the calls is not given here.

Tests used:
[1] = molecular target: PI3-kinase p110-alpha/p85-alpha (Homo sapiens, UniProt P42336); experiment: Inhibition of recombinant human full-length N-terminal His-tagged p110 alpha/p85 alpha expressed in baculovirus expression system using PIP2 as substrate preincubated for 15 mins followed by substrate addition and measured after 60 mins by ADP HiLyte 647 tracer bound ADP2 antibody-Tb conjugate based HTRF assay
PI3-kinase p110-alpha/p85-alpha, sequence (P27986 whole entry): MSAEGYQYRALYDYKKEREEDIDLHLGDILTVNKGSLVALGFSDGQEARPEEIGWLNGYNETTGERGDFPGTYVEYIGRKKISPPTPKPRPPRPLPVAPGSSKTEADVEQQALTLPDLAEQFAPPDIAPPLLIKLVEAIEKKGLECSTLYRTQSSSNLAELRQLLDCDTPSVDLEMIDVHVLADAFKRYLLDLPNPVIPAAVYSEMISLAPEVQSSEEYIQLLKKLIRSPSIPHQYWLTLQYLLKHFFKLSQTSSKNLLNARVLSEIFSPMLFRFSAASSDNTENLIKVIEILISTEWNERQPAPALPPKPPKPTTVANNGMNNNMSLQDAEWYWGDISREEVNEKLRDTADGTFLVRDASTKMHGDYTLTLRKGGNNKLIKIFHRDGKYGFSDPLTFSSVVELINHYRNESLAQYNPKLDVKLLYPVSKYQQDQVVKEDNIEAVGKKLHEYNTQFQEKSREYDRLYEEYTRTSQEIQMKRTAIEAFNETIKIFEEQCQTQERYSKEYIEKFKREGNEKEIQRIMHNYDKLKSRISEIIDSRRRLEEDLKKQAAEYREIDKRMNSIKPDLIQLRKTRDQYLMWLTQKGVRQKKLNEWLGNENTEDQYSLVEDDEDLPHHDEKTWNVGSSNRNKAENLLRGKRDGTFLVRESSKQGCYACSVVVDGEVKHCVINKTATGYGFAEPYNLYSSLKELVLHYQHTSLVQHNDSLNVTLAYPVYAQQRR
PI3-kinase p110-alpha/p85-alpha, sequence (P42336 whole entry): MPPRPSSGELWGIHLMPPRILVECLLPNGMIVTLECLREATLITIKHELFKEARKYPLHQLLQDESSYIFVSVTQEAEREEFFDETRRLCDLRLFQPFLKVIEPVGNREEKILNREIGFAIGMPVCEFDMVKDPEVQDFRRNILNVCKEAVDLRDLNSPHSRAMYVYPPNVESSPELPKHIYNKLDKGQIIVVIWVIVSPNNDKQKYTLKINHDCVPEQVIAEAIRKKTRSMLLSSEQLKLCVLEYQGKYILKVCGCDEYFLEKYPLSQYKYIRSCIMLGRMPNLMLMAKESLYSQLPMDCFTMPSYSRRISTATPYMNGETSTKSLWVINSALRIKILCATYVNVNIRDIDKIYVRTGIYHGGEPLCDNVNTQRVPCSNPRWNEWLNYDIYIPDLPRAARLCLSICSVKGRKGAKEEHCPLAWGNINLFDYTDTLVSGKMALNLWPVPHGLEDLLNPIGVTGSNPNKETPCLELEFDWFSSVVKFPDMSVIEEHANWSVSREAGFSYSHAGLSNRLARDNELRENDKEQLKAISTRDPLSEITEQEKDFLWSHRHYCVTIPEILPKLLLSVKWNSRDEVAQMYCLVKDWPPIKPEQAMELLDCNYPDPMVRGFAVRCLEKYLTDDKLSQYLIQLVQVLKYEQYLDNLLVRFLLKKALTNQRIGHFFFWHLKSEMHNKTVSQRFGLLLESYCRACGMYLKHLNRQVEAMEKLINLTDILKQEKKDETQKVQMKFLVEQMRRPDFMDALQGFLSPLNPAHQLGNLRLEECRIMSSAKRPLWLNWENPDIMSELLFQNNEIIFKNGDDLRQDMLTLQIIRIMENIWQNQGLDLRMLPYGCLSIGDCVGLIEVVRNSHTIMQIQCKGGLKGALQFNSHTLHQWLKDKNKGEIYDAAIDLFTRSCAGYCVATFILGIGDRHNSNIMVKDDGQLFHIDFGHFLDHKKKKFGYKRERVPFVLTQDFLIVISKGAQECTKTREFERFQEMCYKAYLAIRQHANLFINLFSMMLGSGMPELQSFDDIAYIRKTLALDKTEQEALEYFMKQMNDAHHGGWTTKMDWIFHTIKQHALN
Summary of the method: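 PI3Kα at 150 ng/mL (diluted stock) in 50 mM HEPES pH 7.4, 3 mM MgCl2, 2 mM DTT, 0.05% CHAPS, 50 mM NaCl, 1 mM EGTA. Compound tested over 10–0.001 µM. Final reaction held 50 µM PIP2 and 1 µM ATP. Detection mix added for 1 h, then 665/615 nm ratio read. % inhibition versus concentration fitted by four-parameter nonlinear regression to give IC50.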

[2] = test system: A2780; experiment: Antiproliferative activity against human A2780 cells after 48 hrs by MTT assay; format: functional, cell-based; details: A2780, 48 h
Summary of the method: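 A2780 cells grown in DMEM with 10% FBS, L-glutamine and antibiotics, seeded at 10000 cells/well and allowed to adhere overnight. Treated 48 h across 20 µM–0.001 µM. MTT (5 mg/mL in PBS) added for 4 h, formazan dissolved in DMSO, absorbance read at 550 nm. % inhibition fit to a four-parameter log inhibitor vs response curve.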

[3] = molecular target: Serine/threonine-protein kinase mTOR (Homo sapiens, UniProt P42345); experiment: Inhibition of recombinant human GST-tagged mTOR catalytic domain (1360 to 2549 residues) expressed in baculovirus expression system using GFP-4E-BP1 as substrate preincubated for 15 mins followed by substrate addition and measured after 60 mins by TR-FRET assay
Summary of the method: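 Recombinant mTOR (FRAP1) was preincubated 15 min with serially diluted compound (10 µM–0.0005 µM, DMSO) in kinase buffer, 10 µL reaction. GFP-4E-BP1 (400 nM final) and ATP (8 µM final) were added and the reaction ran 1 h at RT. Quench buffer with Tb-anti-p4E-BP1 (pThr46) was added for 1 h at RT. TR-FRET 520/486 nm ratio was fitted by four-parameter sigmoidal regression.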

[4] = test system: PC-3; experiment: Antiproliferative activity against human PC-3 cells after 48 hrs by MTT assay; format: functional, cell-based; details: PC-3, 48 h
Summary of the method: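 PC3 cells grown in RPMI 1640 with 10% FBS and 1% penicillin/streptomycin at 37 °C, 5% CO2, seeded at 10000 cells/well. Treated 48 h across 20 µM–0.001 µM. MTT (5 mg/mL in PBS) added for 4 h, then DMSO solubilization and absorbance at 550 nm. Four-parameter nonlinear fit of % inhibition.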

[5] = test system: SK-OV-3; experiment: Antiproliferative activity against human SK-OV-3 cells after 48 hrs by MTT assay; format: functional, cell-based; details: SK-OV-3, 48 h
Summary of the method: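 SK-OV-3 cells grown in McCoy's 5a with 10% FBS, 100 U/mL penicillin and 100 µg/mL streptomycin at 37 °C, 5% CO2, seeded at 10000 cells/well. Treated 48 h across 20 µM–0.001 µM. MTT (5 mg/mL in PBS) added for 4 h, DMSO solubilization, absorbance read at 550 nm. Four-parameter curve fit of % inhibition.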

[6] = Metabolic stability in dog liver microsomes assessed as parent compound remaining at 10 uM remaining after 120 mins in presence of NADPH by HPLC analysis; format: ADME, Canis lupus familiaris, Microsome; details: read-out: Stabilty
Summary of the method: (§1)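 Compound at 10 µM was incubated with 0.5 mg/mL liver microsomes and 1 mM NADPH (final). Samples were taken at 0, 15, 30, 60 and 120 min and stopped with acetonitrile, then centrifuged and the supernatant analysed by HPLC. Percent parent remaining was set relative to the 0 min peak area (100%).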

[7] = Metabolic stability in mouse liver microsomes assessed as parent compound remaining at 10 uM remaining after 120 mins in presence of NADPH by HPLC analysis; format: ADME, Microsome; details: read-out: Stabilty; summary of the method: as §1
[8] = Metabolic stability in human liver microsomes assessed as parent compound remaining at 10 uM remaining after 120 mins in presence of NADPH by HPLC analysis; format: ADME, Microsome; details: read-out: Stabilty; summary of the method: as §1
[9] = AUC in Swiss mouse at 3 mg/kg, po via gavage by LC-MS/MS analysis; format: ADME, organism-based; design: dose 3 mg/kg; details: in vivo
Summary of the method: (§2)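 Female Swiss mice (n=3/group), fasted overnight, given single oral gavage dose in 0.5% CMC/0.5% Tween 80 (10 mL/kg) at 1, 3 or 10 mg/kg. Serial blood sampling at 0.16–8 h into heparinized tubes. Plasma extracted with acetonitrile containing verapamil internal standard and quantified by LC-MS/MS. Cmax, Tmax, AUC and t1/2 derived from the concentration–time profile.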

[10] = Cmax in Swiss mouse at 3 mg/kg, po via gavage by LC-MS/MS analysis; format: ADME, organism-based; design: route oral, dose 3 mg/kg; details: in vivo; summary of the method: as §2
[11] = Tmax in Swiss mouse at 3 mg/kg, po via gavage by LC-MS/MS analysis; format: ADME, organism-based; details: in vivo
Summary of the method: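 Female Swiss mice (n=3/group) were fasted overnight, then gavaged with compound in 0.5% CMC/0.5% Tween 80 at 10 mL/kg. Serial blood samples at 0.16, 0.5, 1, 2, 4, 6 and 8 h were taken into heparinized tubes and spun to plasma. Plasma was extracted with acetonitrile containing verapamil (400 ng/mL) and quantified by LC-MS/MS against plasma calibration curves. Tmax was derived from the concentration–time profile.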

[12] = Elimination half life in Swiss mouse at 3 mg/kg, po via gavage by LC-MS/MS analysis; format: ADME, organism-based; details: in vivo, read-out: beta t1/2 (converted); summary of the method: as §2
[13] = organism: Homo sapiens; experiment: Channel blockade of human ERG G601S mutant expressed in mammalian expression system assessed as effect on surface expression of channel at 1 to 30 uM by HERG-Lite assay; details: dose microM 1-30
Summary of the method: (§3)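 HERG-lite assay scoring both channel blocking and trafficking inhibition, with test compound at 1, 10 and 30 µM. Geldanamycin (1 µM) served as the trafficking-inhibition reference and astemizole as the standard hERG binder.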

[14] = molecular target: T1, Voltage-gated inwardly rectifying potassium channel KCNH2 (Homo sapiens, UniProt Q12809); experiment: Inhibition of human ERG channel trafficking expressed in mammalian expression system at 1 to 30 uM by HERG-Lite assay; details: dose 1-30 µM; summary of the method: as §3
T1 sequence (Q12809 whole entry): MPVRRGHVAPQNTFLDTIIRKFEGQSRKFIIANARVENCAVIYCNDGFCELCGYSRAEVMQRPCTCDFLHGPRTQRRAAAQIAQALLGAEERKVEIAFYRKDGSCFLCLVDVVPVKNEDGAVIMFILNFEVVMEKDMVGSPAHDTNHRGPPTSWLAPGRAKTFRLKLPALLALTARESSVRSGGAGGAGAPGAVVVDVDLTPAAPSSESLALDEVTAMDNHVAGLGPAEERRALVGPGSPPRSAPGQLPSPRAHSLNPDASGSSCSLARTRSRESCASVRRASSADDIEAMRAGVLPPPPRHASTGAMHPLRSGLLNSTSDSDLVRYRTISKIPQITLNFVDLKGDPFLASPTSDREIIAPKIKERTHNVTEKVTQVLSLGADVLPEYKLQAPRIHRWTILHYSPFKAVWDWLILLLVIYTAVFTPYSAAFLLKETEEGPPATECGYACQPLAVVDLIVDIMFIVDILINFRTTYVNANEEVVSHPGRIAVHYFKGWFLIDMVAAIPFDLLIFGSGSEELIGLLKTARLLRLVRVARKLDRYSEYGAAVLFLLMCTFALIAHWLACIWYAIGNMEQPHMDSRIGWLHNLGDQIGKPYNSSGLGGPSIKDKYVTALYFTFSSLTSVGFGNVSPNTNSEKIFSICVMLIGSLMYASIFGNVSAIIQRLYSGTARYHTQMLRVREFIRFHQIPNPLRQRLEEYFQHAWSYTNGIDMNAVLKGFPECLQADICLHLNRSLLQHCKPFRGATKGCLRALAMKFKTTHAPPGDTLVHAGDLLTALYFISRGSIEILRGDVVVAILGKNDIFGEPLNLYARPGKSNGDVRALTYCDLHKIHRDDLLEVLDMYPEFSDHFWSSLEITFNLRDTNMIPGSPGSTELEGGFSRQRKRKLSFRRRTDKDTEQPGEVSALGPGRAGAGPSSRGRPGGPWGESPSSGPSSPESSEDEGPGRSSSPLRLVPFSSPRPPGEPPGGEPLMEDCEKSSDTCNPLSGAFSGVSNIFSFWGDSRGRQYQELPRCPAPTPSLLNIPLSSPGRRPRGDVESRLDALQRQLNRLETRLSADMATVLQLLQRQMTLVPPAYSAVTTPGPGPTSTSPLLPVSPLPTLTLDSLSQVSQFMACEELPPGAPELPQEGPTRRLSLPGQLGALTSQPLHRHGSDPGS

[15] = molecular target: T1, Voltage-gated inwardly rectifying potassium channel KCNH2; experiment: Inhibition of human ERG by patch-clamp assay
[16] = molecular target: Cytochrome P450 3A4 (Homo sapiens, UniProt P08684); experiment: Inhibition of CYP3A4 in human liver microsomes using isoform-specific probe substrates preincubated for 5 mins followed by NADPH addition by LC-MS/MS analysis; format: ADME
Cytochrome P450 3A4, sequence (P08684 whole entry, canonical isoform): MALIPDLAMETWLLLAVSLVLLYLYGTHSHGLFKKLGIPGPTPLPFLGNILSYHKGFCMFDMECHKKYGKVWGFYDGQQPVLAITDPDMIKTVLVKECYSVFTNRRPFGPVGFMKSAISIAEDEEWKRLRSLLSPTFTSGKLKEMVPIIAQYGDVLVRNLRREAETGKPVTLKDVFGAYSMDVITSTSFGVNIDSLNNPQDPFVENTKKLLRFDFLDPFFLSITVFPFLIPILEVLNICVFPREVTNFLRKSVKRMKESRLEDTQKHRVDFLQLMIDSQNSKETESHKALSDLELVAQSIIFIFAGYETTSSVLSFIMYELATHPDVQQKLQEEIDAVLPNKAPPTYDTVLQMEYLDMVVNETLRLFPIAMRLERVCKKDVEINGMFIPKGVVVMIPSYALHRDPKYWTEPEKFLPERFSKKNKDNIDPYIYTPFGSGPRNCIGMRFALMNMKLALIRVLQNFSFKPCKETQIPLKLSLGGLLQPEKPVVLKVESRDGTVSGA
Summary of the method: (§4)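 Human liver microsomes premixed with buffer and a CYP-specific FDA-recommended probe substrate, then spiked with inhibitor, in duplicate. After 5 min preincubation at 37 °C, reaction started with NADPH and run at 37 °C for a set time, then quenched. Metabolite formation quantified by HPLC/LC-MS/MS to derive the concentration giving 50% inhibition.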

[17] = molecular target: Cytochrome P450 2C19 (Homo sapiens, UniProt P33261); experiment: Inhibition of CYP2C19 in human liver microsomes using isoform-specific probe substrates preincubated for 5 mins followed by NADPH addition by LC-MS/MS analysis; format: ADME; summary of the method: as §4
Cytochrome P450 2C19, sequence (P33261 whole entry, canonical isoform): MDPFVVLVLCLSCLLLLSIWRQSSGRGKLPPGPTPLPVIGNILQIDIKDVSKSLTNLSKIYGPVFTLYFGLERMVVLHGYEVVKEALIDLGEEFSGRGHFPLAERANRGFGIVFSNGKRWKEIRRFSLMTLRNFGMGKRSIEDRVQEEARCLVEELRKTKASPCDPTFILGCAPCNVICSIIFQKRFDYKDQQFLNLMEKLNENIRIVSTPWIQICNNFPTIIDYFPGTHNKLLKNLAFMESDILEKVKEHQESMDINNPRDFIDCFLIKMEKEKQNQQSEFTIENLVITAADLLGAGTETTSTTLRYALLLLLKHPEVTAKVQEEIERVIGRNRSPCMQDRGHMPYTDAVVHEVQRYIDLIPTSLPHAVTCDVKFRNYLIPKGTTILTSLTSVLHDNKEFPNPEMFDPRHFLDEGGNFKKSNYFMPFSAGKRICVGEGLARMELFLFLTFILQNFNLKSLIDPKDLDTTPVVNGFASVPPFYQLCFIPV

[18] = molecular target: Cytochrome P450 2D6 (Homo sapiens, UniProt P10635); experiment: Inhibition of CYP2D6 in human liver microsomes using isoform-specific probe substrates preincubated for 5 mins followed by NADPH addition by LC-MS/MS analysis; format: ADME; summary of the method: as §4
Cytochrome P450 2D6, sequence (P10635 whole entry, canonical isoform): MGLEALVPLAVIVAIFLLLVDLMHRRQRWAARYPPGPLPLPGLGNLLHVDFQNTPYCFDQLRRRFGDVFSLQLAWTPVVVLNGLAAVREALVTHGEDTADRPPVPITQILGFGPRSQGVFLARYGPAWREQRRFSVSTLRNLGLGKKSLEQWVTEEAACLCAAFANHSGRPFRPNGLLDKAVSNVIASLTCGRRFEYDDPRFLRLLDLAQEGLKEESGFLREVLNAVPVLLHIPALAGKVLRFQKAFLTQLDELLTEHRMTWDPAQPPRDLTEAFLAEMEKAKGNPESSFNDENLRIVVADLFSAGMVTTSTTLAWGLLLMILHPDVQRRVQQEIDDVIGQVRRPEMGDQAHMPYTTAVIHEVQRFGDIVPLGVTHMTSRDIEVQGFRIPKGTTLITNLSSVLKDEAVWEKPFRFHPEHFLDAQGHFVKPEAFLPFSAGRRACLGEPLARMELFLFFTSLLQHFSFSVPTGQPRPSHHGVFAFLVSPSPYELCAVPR

[19] = Drug uptake in Swiss mouse plasma at 10 mg/kg, po via gavage by LC-MS/MS analysis; format: ADME, organism-based; details: in vivo; summary of the method: as §2

CN(C)C(=O)c1ccc(Oc2nc(-c3cccc4[nH]nnc34)nc(N3CCOCC3)n2)cc1
pIC50 [1]: < 5.00
pIC50 [2]: < 5.00

CN(C)C(=O)c1ccc(Oc2nc(-c3cnc(N)nc3)nc(N3CCOCC3)n2)cc1
pIC50 [1]: 6.57
pIC50 [2]: 6.25
pIC50 [3]: 6.02
pEC50 [4]: 6.10
pEC50 [5]: 6.66

CN(C)C(=O)c1ccc(Oc2nc(-c3ccc(N)nc3)nc(N3CCOCC3)n2)cc1
pIC50 [1]: 6.68
pIC50 [2]: 6.70
pIC50 [3]: 6.70
pEC50 [4]: 6.55
pEC50 [5]: 6.68
remaining at 2 h, 10 µM [6]: 93%
remaining at 2 h, 10 µM [7]: 102%
remaining at 2 h, 10 µM [8]: 93%
AUC [9]: 10.9 µM·h
Cmax [10]: 2010 nM
Tmax [11]: 1.4 h
half-life [12]: 2.7 h
Activity [13]: Active
inhibition (INH) [14]: Not Active
pIC50 [15]: < 6.00
pIC50 [16]: < 5.00
pIC50 [17]: < 5.00
pIC50 [18]: < 5.00

CN(C)C(=O)c1ccc(Oc2nc(-c3cccc4[nH]ncc34)nc(N3CCOCC3)n2)cc1
pIC50 [2]: 6.28
pIC50 [3]: 5.87
pEC50 [4]: 5.71
pEC50 [5]: 6.28
remaining at 2 h, 10 µM [6]: 83%
remaining at 2 h, 10 µM [7]: 45%
remaining at 2 h, 10 µM [8]: 100%
AUC [9]: 5.25 µM·h

Cc1cc(-c2nc(Oc3ccc(C(=O)N(C)C)cc3)nc(N3CCOCC3)n2)cnc1N
pIC50 [1]: 6.34
pIC50 [2]: 5.82

CN(C)C(=O)c1ccc(Oc2nc(-c3cnc(N)[nH]3)nc(N3CCOCC3)n2)cc1
pIC50 [1]: 6.05
pIC50 [2]: 5.63

CN(C)C(=O)c1ccc(Oc2nc(-c3cccc(O)c3)nc(N3CCOCC3)n2)cc1
pIC50 [1]: 8.00
pIC50 [2]: 7.05
Drug uptake [19]: Not Active

CN(C)C(=O)c1ccc(Oc2nc(-c3cccc4[nH]ccc34)nc(N3CCOCC3)n2)cc1
pIC50 [1]: 6.25
pIC50 [2]: 6.05

Cc1nc(N)sc1-c1nc(Oc2ccc(C(=O)N(C)C)cc2)nc(N2CCOCC2)n1
pIC50 [1]: 6.85
pIC50 [2]: 5.96

CN(C)C(=O)c1ccc(Oc2nc(-c3ccnc4[nH]ccc34)nc(N3CCOCC3)n2)cc1
pIC50 [1]: 7.10
pIC50 [2]: 6.43
pIC50 [3]: 6.66
pEC50 [4]: 6.52
pEC50 [5]: 6.43
remaining at 2 h, 10 µM [6]: 77%
remaining at 2 h, 10 µM [7]: 68%
remaining at 2 h, 10 µM [8]: 92%
AUC [9]: 16.8 µM·h
Cmax [10]: 3080 nM
Tmax [11]: 1 h
half-life [12]: 2.8 h
Activity [13]: Active
inhibition (INH) [14]: Not Active
pIC50 [15]: < 5.00
pIC50 [16]: < 5.00
pIC50 [17]: < 5.00
pIC50 [18]: < 5.00

Cc1nc(N)ccc1-c1nc(Oc2ccc(C(=O)N(C)C)cc2)nc(N2CCOCC2)n1
pIC50 [1]: 5.47
pIC50 [2]: < 5.00

Cc1cc(N)ncc1-c1nc(Oc2ccc(C(=O)N(C)C)cc2)nc(N2CCOCC2)n1
pIC50 [1]: < 5.00
pIC50 [2]: < 5.00
